Reference: ChEMBL document CHEMBL3286275, “Identification of 1-{2-[4-chloro-1'-(2,2-dimethylpropyl)-7-hydroxy-1,2-dihydrospiro[indole-3,4'-piperidine]-1-yl]phenyl}-3-{5-chloro-[1,3]thiazolo[5,4-b]pyridin-2-yl}urea, a potent, efficacious and orally bioavailable P2Y(1) antagonist as an antiplatelet agent” (Bioorg Med Chem Lett, 2014)
pIC50, pKi: −log10 of the molar value. Values after ≈ are worked out from the molar mass of the structure shown. Blank lines part the entries; values can stand above or below the compound they belong to.

How the values were obtained:
P2Y purinoceptor 1 [1] = target: T1, P2Y purinoceptor 1 (Homo sapiens, UniProt P47900); assay: Antagonist activity at P2Y1 receptor in human platelets by FLIPR assay in presence of 2-methylthio-ADP
Procedure, shortened: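 Washed human platelets with endogenous P2Y1; calcium signalling read by FLIPR with reduced protein (~0.1% BSA); agonist 2-methylthio-ADP at 1 µM; IC50 given as mean ± SD.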

Liver microsome [2] = assay: Metabolic stability in rat liver microsomes assessed as compound remaining; assay type: ADME
Procedure, shortened: (§1)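 Liver microsome stability: percent of compound remaining after incubation with […] (3 µM microsomes in some cases).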

Liver microsome [3] = assay: Metabolic stability in human liver microsomes assessed as compound remaining; assay type: ADME; procedure, shortened: as §1
Platelet = assay: Inhibition of ADP-induced platelet aggregation in platelet-rich human plasma; assay type: functional
Procedure, shortened: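 Human platelet-rich plasma; aggregation triggered by 10 µM ADP; IC50 determined.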

P2Y purinoceptor 1 [4] = target: T1, P2Y purinoceptor 1; assay: Binding affinity to P2Y1 receptor in human platelets
Liver microsome [5] = assay: Metabolic stability in human liver microsomes assessed as GSH adduct formation; assay type: ADME
Procedure, shortened: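 Human liver microsomes incubated with glutathione to detect reactive intermediates; GSH adduct (M+GSH) measured as percent.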

[6] = Aqueous solubility of the compound at pH 6.5; assay type: physicochemical; settings: aqueous medium
Procedure, shortened: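 Aqueous solubility taken on crystalline material: free base at pH 6.5, mono-methanesulfonic acid salt at pH 3.9.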

T1 sequence (P47900 whole entry): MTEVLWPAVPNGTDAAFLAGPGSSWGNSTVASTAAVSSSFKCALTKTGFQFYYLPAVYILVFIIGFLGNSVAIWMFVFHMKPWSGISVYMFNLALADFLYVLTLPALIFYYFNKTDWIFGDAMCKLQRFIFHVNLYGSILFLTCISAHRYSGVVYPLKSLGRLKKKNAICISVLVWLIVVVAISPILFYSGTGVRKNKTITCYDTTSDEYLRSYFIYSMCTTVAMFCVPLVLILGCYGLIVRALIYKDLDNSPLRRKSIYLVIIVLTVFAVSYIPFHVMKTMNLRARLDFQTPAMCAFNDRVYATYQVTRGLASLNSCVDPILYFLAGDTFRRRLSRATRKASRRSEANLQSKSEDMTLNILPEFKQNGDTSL

pIC50 (P2Y purinoceptor 1 [1]): 8.34
SMILES: CC(C)(C)CN1CCC2(CC1)CN(c1ccccc1NC(=O)Nc1ccc(OC(F)(F)F)cc1)c1cc(O)ccc12

SMILES: CC(C)(C)CN1CCC2(CC1)CN(c1ccccc1NC(=O)Nc1ccc(OC(F)(F)F)cc1)c1c(O)ccc(C(F)(F)F)c12
Stability (Liver microsome [2]): 98%
Stability (Liver microsome [3]): 100%
pIC50 (Platelet): 6.89
pIC50 (P2Y purinoceptor 1 [1]): 9.85

SMILES: CC(C)(C)CN1CCC2(CC1)CN(c1ccccc1NC(=O)Nc1ccc(OC(F)(F)F)cc1)c1c(O)ccc(Cl)c12
Stability (Liver microsome [2]): 88%
Stability (Liver microsome [3]): 79%
pIC50 (Platelet): 6.35
pIC50 (P2Y purinoceptor 1 [1]): 10.40

SMILES: CC(C)(C)CN1CCC2(CC1)CN(c1ccccc1NC(=O)Nc1ccc(OC(F)(F)F)cc1)c1c(O)cccc12
pKi (P2Y purinoceptor 1 [4]): 8.40
Stability (Liver microsome [5]): Unstable
Stability (Liver microsome [2]): 87%
Stability (Liver microsome [3]): 80%
pIC50 (Platelet): 5.80
pIC50 (P2Y purinoceptor 1 [1]): 9.64
solubility [6]: 30 µg/mL (≈ 52.8 µM)

SMILES: CC(C)(C)CN1CCC2(CC1)CN(c1ccccc1NC(=O)Nc1nc3ccc(Cl)cc3s1)c1c(O)ccc(Cl)c12
Stability (Liver microsome [2]): 93%
Stability (Liver microsome [3]): 96%
pIC50 (Platelet): 6.49
pIC50 (P2Y purinoceptor 1 [1]): 9.77

SMILES: CC(C)(C)CN1CCC2(CC1)CN(c1ccccc1NC(=O)Nc1ccc(OC(F)(F)F)cc1)c1c(O)ccc(C#N)c12
Stability (Liver microsome [2]): 51%
Stability (Liver microsome [3]): 59%
pIC50 (Platelet): 5.96
pIC50 (P2Y purinoceptor 1 [1]): 10.40

SMILES: CC(C)(C)CN1CCC2(CC1)CN(c1ccccc1NC(=O)Nc1ccc(C(F)(F)F)cc1)c1c(O)ccc(Cl)c12
Stability (Liver microsome [2]): 93%
Stability (Liver microsome [3]): 93%
pIC50 (Platelet): 6.40
pIC50 (P2Y purinoceptor 1 [1]): 10.10

SMILES: COC(=O)c1ccc(O)c2c1C1(CCN(CC(C)(C)C)CC1)CN2c1ccccc1NC(=O)Nc1ccc(OC(F)(F)F)cc1
Stability (Liver microsome [2]): 57%
Stability (Liver microsome [3]): 48%
pIC50 (Platelet): 6.15
pIC50 (P2Y purinoceptor 1 [1]): 9.82

SMILES: CC(C)(C)CN1CCC2(CC1)CN(c1ccccc1NC(=O)Nc1ccc(OC(F)(F)F)cc1)c1c(O)ccc(F)c12
Stability (Liver microsome [2]): 70%
Stability (Liver microsome [3]): 78%
pIC50 (Platelet): 6.04
pIC50 (P2Y purinoceptor 1 [1]): 9.43
